Consider 2 molecules from paper PMC6463388 (Biochemical Journal, 2019).

Data set [1] has as its target T1, AtGCL (WT γ-glutamylcysteine ligase) (Arabidopsis thaliana, UniProt P46309).
T1 sequence (P46309 74-522): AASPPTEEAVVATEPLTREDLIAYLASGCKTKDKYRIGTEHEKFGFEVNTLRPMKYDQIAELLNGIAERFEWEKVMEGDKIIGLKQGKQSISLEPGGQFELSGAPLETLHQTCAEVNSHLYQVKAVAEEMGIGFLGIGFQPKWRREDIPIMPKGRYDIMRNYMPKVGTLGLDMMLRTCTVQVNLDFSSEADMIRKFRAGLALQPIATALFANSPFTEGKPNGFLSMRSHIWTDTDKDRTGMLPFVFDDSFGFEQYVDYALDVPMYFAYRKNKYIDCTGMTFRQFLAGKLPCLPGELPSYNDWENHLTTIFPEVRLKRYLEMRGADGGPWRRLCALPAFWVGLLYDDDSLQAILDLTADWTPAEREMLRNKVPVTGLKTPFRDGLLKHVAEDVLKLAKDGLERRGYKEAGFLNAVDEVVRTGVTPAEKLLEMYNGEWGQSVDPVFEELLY
In words: inhibition of GCL activity. It counts as biochemical. Particulars: read-out: GSH. The essentials: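 Recombinant His-tagged AtGCL from E. coli Rosetta-gami DE3, purified by Ni²⁺ affinity, cleaved with TEV protease, then passed through a second Ni²⁺ step. Pyruvate kinase/lactate dehydrogenase-coupled assay at pH 7.0 (100 mM MOPSO, 150 mM NaCl, 20 mM MgCl₂). […] Reaction started with 50 µg enzyme; A340 monitored.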

Substrate in data set [2]: N[C@@H](CCC(=O)O)C(=O)O
Briefly: purified protein. In kind it is biochemical, Arabidopsis thaliana. Particulars: 20 mM cysteine, 20 mM ATP, 20 mM MgCl2, pH 7.0, oxidized homo-dimer.

Substrate in data set [3]: N[C@@H](CS)C(=O)O
Briefly: purified protein. It counts as biochemical, Arabidopsis thaliana. Particulars: 20 mM ATP, 80 mM glutamate, 20 mM MgCl2, pH 7.0, oxidized homo-dimer.

As a reminder, the Km is the concentration of substrate that gives half-maximal velocity.

Regarding `N[C@@H](CCC(=O)N[C@@H](CS)C(=O)NCC(=O)O)C(=O)O` [GSH], the activity at 2000 µM in data set [1] was 49 ± 4%.

B1: AtGCL (WT γ-glutamylcysteine ligase) (Arabidopsis thaliana) (protein)
chain: AASPPTEEAVVATEPLTREDLIAYLASGCKTKDKYRIGTEHEKFGFEVNTLRPMKYDQIAELLNGIAERFEWEKVMEGDKIIGLKQGKQSISLEPGGQFELSGAPLETLHQTCAEVNSHLYQVKAVAEEMGIGFLGIGFQPKWRREDIPIMPKGRYDIMRNYMPKVGTLGLDMMLRTCTVQVNLDFSSEADMIRKFRAGLALQPIATALFANSPFTEGKPNGFLSMRSHIWTDTDKDRTGMLPFVFDDSFGFEQYVDYALDVPMYFAYRKNKYIDCTGMTFRQFLAGKLPCLPGELPSYNDWENHLTTIFPEVRLKRYLEMRGADGGPWRRLCALPAFWVGLLYDDDSLQAILDLTADWTPAEREMLRNKVPVTGLKTPFRDGLLKHVAEDVLKLAKDGLERRGYKEAGFLNAVDEVVRTGVTPAEKLLEMYNGEWGQSVDPVFEELLY
Regarding B1, the Km in data set [2] is listed as 6.64 ± 1.02 mM; in data set [3] it was 0.34 ± 0.12 mM.
